Bioassay records (PubChem BioAssay)
The list is not random: actives were taken first. Their share in the collection is about 3.5%.
MrgX1 ag: activates human MrgX1 receptor signaling | MrgX1-HEK293 cells, Fluo-4 calcium fluorescence, agonist mode; hits give high values | Q96LB2 | AID 588627 | B-score at 10 µM | hit rate 0.44% among 310,000;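 active = calcium response B-score plate-corrected fluorescence ratio at least 3 library SD, with starting fluorescence B-score inside 5 SD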
Target sequence (Q96LB2 whole entry, looked up): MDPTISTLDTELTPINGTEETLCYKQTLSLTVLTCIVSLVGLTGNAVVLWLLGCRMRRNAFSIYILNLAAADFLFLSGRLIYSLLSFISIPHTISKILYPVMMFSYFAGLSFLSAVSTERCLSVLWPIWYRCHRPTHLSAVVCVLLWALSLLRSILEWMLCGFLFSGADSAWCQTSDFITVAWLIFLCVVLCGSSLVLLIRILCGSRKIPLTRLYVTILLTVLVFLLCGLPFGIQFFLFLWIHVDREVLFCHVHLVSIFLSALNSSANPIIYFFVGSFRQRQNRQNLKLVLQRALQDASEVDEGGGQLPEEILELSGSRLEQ
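Test system: Stable human MrgX1 HEK293 cell line | Schedule: Overnight plating before 1 h dye loading | Read-out basis: Baseline-normalised fluorescence change ratio, B-scored | Detection: Kinetic calcium dye fluorescence, Fluo-4 NW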
MrgX1 allo act: allosterically activates human MrgX1 receptor signaling. Q96LB2. MrgX1-HEK293, Fluo-4 calcium flux, FDSS; hits give high values. B-score at 10 µM. hit rate 0.63% among 310,000. AID 588675;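 active = plate-corrected calcium response at least 3 library SD above typical, normal starting fluorescence, not activating the receptor alone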;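 also: compound read alongside a low EC10 to EC30 dose of BAM8-22 agonist; peak minus trough fluorescence over baseline measured at the second addition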
RGS4 pot: RGS4 potentiation or activation; HEK293 M3R/inducible RGS4, carbachol calcium flux Fluo4; hits give low values; B-score at 10 µM; hit rate 0.92% among 310,000;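 active = B-score of the integrated calcium signal more than 4 SD below the library mean, with starting fluorescence not abnormally high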;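 also: negative B-score means reduced calcium response which marks RGS4 activation or potentiation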
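Test system: HEK293 cells with stable M3R and inducible RGS4; also added: carbachol at ECmax as muscarinic agonist stimulus; schedule: dye loading 30 min 37 °C, buffer rest 30 min RT; technique: kinetic calcium fluorescence imaging with Fluo4-AM dye, 2 µM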
RGS4 block: human RGS4 inhibition. P49798. HEK293 M3R/RGS4 inducible, Fluo-4 calcium flux; hits give high values; triggered by carbachol at its EC20. B-score at 10 µM. hit rate 0.45% among 310,000. AID 463165;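 active = B-score, a plate-corrected calcium signal, over three deviations above library mean, with baseline fluorescence within five deviations of library mean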;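 also: RGS4 expression induced by doxycycline in cells with stable M3 receptor; B-score is computed from the integrated fluorescence ratio over baseline after carbachol; higher B-score means a larger calcium signal and so more RGS4 inhibition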
Target sequence (P49798 whole entry, looked up): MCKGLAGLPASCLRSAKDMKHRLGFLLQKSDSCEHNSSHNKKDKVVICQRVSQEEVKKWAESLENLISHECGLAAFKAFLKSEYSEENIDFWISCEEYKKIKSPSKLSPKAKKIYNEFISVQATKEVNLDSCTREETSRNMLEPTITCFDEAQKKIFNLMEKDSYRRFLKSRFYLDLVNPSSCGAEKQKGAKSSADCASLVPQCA
MrgX1 antag: blocks BAM8-22 activation of human MrgX1 receptor; Q96LB2; MRGX1-HEK293 calcium flux, Fluo-4, BAM8-22 antagonism; hits give low values; B-score at 10 µM; hit rate 1.3% among 310,000;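 active = calcium-response B-score plate-corrected more than 3 library SD below zero, starting fluorescence within 5 deviations, no agonist response on first addition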;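 also: peak minus trough fluorescence over baseline after final BAM8-22 challenge near maximal dose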
Numbers without * were called inactive; i = inactive; . = not tested or not shown.

SMILES	MrgX1 ag	MrgX1 allo act	RGS4 pot	RGS4 block	MrgX1 antag
C=CCOc1ccc(CNCCc2ccc(S(N)(=O)=O)cc2)cc1	i	i	-7.4*	i	i
O=C(OCn1ncc(Br)c(Br)c1=O)c1c(F)cccc1F	i	i	i	5.4*	i
COc1ccc(/C=N/N2CCN(c3ccc(Cl)cc3)CC2)cc1O	i	i	i	i	i
COc1ccc(Br)cc1C(C[N+](=O)[O-])c1c(N)n(C)c(=O)n(C)c1=O (configuration not stated)	i	i	i	i	i
N=c1oc2c3c4c(cc2cc1C(=O)Nc1ccccc1)CCCN4CCC3	i	i	-9.3*	i	i
O=[N+]([O-])c1ccccc1S(=O)(=O)Nc1nc2ccccc2s1	i	i	i	i	i
CCOc1ccc(CSC(=N)N)cc1[N+](=O)[O-]	46*	i	i	i	i
O=C1NC(=S)N/C1=C/c1ccc2c(c1)OCO2	i	i	i	i	i
Cc1ccc(Nc2nc3ccc(Cl)cc3n3cnnc23)cc1F	i	i	i	i	i
N#Cc1ccc(Oc2ncccn2)cc1	i	i	i	i	i
O=C(NNC(=S)NC(=O)c1cccs1)c1ccc(O)cc1	i	i	i	i	i
O=C1C(=Cc2cccs2)C(=O)c2ccccc21	32*	i	i	i	i
COc1cc(C(=O)NCCOc2cccc(C)c2)c(Br)c(OC)c1OC	i	i	-7.2*	i	i
CCCCCCN1C=CC=C/C1=C/C=C(C#N)C#N	i	i	i	i	-8.1*
CSc1n[nH]c(NC(C)=O)n1	i	i	i	i	i
COC(=O)/C=C1\OC(c2ccccc2)=CC1=O	i	i	i	26*	i
CCOC(=O)c1c(C)[nH]c(C)c1S(=O)(=O)NC(CC)CN1CCOCC1 (configuration not stated)	i	i	i	i	i
O=c1cc(N2CCCCC2)c(-c2ccccc2)nn1Cc1ccc(Cl)cc1Cl	i	i	-8.7*	i	i
N=C(N)c1ccc(OCCCCCOc2ccc(C(=N)N)cc2)cc1	34*	i	i	i	i
CC(C)CS(=O)(=O)C1=NN2C(=N)/C(=C\c3ccc(OC(=O)c4ccco4)cc3)C(=O)N=C2S1	29*	i	i	i	i
N#CC1=C(N)Oc2cc(O)c(Cl)cc2C1c1ccccc1F (configuration not stated)	i	i	i	i	i
Cc1ccc(-c2cc(C(=O)OCC(=O)N(C)c3c(N)n(Cc4ccccc4)c(=O)[nH]c3=O)c3ccccc3n2)o1	i	i	i	i	i
CCOC(=O)c1ccc(Nc2ncccc2[N+](=O)[O-])cc1	i	i	i	i	-5.8*
CC(C)(C)C(=O)NC(n1cnc2c(N3CCOCC3)ncnc21)C(Cl)(Cl)Cl (configuration not stated)	i	i	i	i	i
CN(C)S(=O)(=O)c1cccc(C(=O)OCC(=O)Nc2sccc2C(N)=O)c1	i	i	i	i	-5*
SMILES	MrgX1 ag	MrgX1 allo act	RGS4 pot	RGS4 block	MrgX1 antag
Cc1cc(/C=C2/SC(=S)N(c3cccc(C(F)(F)F)c3)C2=O)c(C)n1-c1cccnc1	i	16*	i	i	i
C=CCSC1=C(C#N)C2(CCCCC2)C(C#N)C(=O)N1 (configuration not stated)	i	i	i	i	-7.7*
C#CCOCCOCCOCCNc1nc(N2CCN(C(=O)CCCCCCCCCCNC(=O)[C@H]([C@@H](C)CC)n3cc(CCCCN=C(N)N)nn3)CC2)nc(N2CCN(C(=O)CCCCCCCCCCNC(=O)[C@H](CO)n3cc(CCCCCN)nn3)CC2)n1	151*	i	.	.	i
Cc1cccc(-n2c(=O)c3ccccc3n3c(=S)[nH]nc23)c1C	i	i	i	i	i
O=C1CC2(CCN(C(=O)c3ccc(F)cc3)CC2)Oc2ccccc21	i	i	i	i	i
CCNC(=O)NCCNC(=O)c1cc(OCC(F)(F)F)ccc1OCC(F)(F)F	i	i	i	i	-5.5*
CC#CCCc1nc2ccccc2c(=O)n1N	i	i	i	i	-6*
COc1ccc(CN2CCN(C(=O)c3cccc4ccccc34)CC2)c(OC)c1OC	i	i	i	i	i
CCc1nnc(NC(=O)CSc2nccn2-c2cccc(C)c2)s1	i	i	i	i	i
c1ccc(-c2ccc(OCCCNC3CCCC3)cc2)cc1	i	i	i	i	i
CCN(CC)CCOCCOC(=O)C1(c2ccccc2)CCCC1	i	i	i	i	i
CCc1occc(=O)c1Oc1cc(NN2CCCCC2)c([N+](=O)[O-])cc1[N+](=O)[O-]	i	i	-8.2*	i	i
O=C(Cn1nc(C(=O)O)c2ccccc2c1=O)Nc1ccc2c(c1)C(=O)c1ccccc1C2=O	i	i	i	i	i
CN1CCc2nc3ccc(Cl)cc3c(-c3ccccc3Cl)c2C1	i	i	-8.6*	i	i
O=C(Nc1cccnc1)c1cc2cc(Br)ccc2o1	i	i	i	i	i
C=CCn1c(=O)/c(=C/c2ccc(Cl)cc2)s/c1=C(/C#N)c1nnc2n1CCCCC2	i	i	i	i	i
CCCCCCSc1ccc([C@H]2N[C@@](C)(C(=O)OC)[C@H]3C(=O)N(C)C(=O)[C@@H]23)cc1	i	i	i	i	i
CCCN1C(=O)/C(=C/c2ccc(N3CCCC3)c(C)c2)NC1=S	47*	i	i	i	i
O=c1c2ccc(Cl)cc2nc(-c2cccc(C(F)(F)F)c2)n1O	47*	i	i	i	i
Cc1cccc(C(=O)NNC(=S)NC(=O)c2ccccc2)c1	186*	i	i	i	i
Cc1ccc(C)c(NC(=O)CN(C)C(=O)c2cc(-c3cccs3)nn2-c2ccccc2)c1	i	i	i	i	i
CCNc1ccc(Br)cc(C(=O)/C=C/c2ccccc2Cl)c1=O	i	i	i	i	-6*
